Source: PubChem BioAssay (several laboratories)
KCNQ1 pot – human KCNQ1 channel potentiation or activation; B-score at 10 µM; CHO-K1 KCNQ1, thallium flux FluxOR fluorescence; hits give high values; AID 2648; 310,000 compounds, 0.35% hits; P51787;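 active means fluorescence ratio B-score, a plate-corrected score, at least three library SD, with initial intensity B-score within 5 SD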
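Medium – assay buffer, equal DMSO in all wells · Material – CHO-K1 cell line with stable KCNQ1 potassium channel expression · Signal – kinetic FluxOR thallium fluorescence, 10-s 1-Hz baseline, 110-s post-stimulus read · Compound – single concentration per compound, DMSO matched to controls · Schedule – 37 °C overnight plating, 90-min dark dye load, 20-min compound pretreatment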
AI-2 QS modul – modulates the Vibrio harveyi AI-2 quorum sensing system; Vibrio harveyi JMH597 AI-2 luminescence/OD600 ratio, 9 h; hits give low values; strain lacks LuxN and CqsS sensors; 0 = neutral-control median; activity change, % at 7.5 µM; 300,000 compounds, 0.4% hits; AID 2094; in the data active means activity change below about -75%, passing the limit was not always enough; inconclusive means no clear call, values can overlap the other calls;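 further: luminescence divided by OD600 gain over 9 h not by final OD600 alone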
SUMO Mot1 rescue – inhibitors of SUMOylation pathway: yeast Mot1-301 growth rescue; S. cerevisiae Mot1-301 growth rescue, ATP luminescence, 38.5C; percent above DMSO median, 100 means doubled; growth rescue, % at 18.8 µM; 320,000 compounds, 1% hits;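 active means every valid replicate shows activation above 250% relative to neutral control wells; inactive means the rest, any valid replicate at or below 250%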;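 further: OY570 slx delta 5 strain wells were the positive control but not used for scaling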
Cl transport mod – KCC2 (human) Cl- transport modulation; Q9H2X9; KCC2 cells, thallium flux FluoZin-2 fluorescence; AID 1456; 190,000 compounds, 2.2% hits; B-score of Tl+ flux slope (higher = more flux/activation; lower = inhibition) at 10 µM;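 active means thallium flux slope and its plate-corrected score both differing from the plate sample mean at a set confidence after two filtering rounds, in either direction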;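 further: slope of fluorescence scaled to starting intensity during 10 to 20 s after thallium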
Target sequence (Q9H2X9 whole entry, looked up): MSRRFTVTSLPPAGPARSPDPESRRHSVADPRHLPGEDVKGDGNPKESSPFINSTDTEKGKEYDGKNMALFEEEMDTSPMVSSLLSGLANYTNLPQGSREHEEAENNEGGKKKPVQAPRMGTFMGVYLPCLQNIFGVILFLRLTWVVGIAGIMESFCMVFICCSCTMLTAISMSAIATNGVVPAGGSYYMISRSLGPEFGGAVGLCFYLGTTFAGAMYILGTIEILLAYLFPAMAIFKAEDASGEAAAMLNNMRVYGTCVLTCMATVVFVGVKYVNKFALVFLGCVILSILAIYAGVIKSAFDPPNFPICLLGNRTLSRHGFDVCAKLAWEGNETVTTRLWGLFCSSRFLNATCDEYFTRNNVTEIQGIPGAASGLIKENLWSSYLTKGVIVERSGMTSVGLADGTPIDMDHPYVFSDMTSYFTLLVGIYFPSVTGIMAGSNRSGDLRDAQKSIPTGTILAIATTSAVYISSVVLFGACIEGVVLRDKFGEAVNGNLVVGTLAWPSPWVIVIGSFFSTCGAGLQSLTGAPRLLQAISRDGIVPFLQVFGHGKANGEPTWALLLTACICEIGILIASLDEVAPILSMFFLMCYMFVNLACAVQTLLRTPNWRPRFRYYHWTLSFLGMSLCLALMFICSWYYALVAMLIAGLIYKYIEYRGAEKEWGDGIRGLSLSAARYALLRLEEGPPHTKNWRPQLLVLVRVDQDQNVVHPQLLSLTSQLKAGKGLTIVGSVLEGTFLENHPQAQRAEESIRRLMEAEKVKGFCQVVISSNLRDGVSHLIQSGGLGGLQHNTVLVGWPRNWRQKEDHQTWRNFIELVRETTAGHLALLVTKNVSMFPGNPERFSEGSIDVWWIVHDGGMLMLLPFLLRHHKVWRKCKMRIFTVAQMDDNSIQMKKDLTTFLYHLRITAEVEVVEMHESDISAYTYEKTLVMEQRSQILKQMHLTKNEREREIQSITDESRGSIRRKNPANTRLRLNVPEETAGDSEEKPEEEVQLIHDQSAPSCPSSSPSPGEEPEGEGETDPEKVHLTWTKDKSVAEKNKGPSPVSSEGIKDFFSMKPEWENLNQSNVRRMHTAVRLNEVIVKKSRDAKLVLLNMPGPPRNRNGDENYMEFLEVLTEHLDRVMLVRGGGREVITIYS
hERG protect – shields human hERG channel from block by proarrhythmic agents; Q12809; CHO-hERG, FluxOR thallium flux, dofetilide IC70 present; activation (rescue from dofetilide block), less the hit threshold, % at 10 µM; 310,000 compounds, 0.51% hits;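 active means activation above the mean of controls blocked by dofetilide plus 5 SD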;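 further: thallium influx through hERG after potassium depolarization seen as dye fluorescence rise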
KCNQ1 inh – blocks the human KCNQ1 potassium channel | P51787 | CHO-K1 KCNQ1, FluxOR thallium flux fluorescence; hits give high values | B-score at 10 µM | 310,000 compounds, 1.3% hits;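 active means compounds whose thallium flux B-score, printed positive for inhibition, exceeds three library SD while starting fluorescence stays within three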;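 further: channel opened by potassium depolarization with thallium stimulus after 20 min compound exposure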
KCC2 secondary – KCC2 (human) modulation, secondary assay. shares compounds with Cl transport mod. HEK293-KCC2, thallium flux, FluoZin2 fluorescence; hits give high values. normalised thallium flux (F/F0 slope) at 10 µM. 3,700 compounds, 15% hits;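 active means thallium flux slope above the same plate's solvent-only control mean plus 3 SD; inconclusive means the two replicate wells disagree; inactive means no significant difference from solvent-only control wells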
KCC2 bumet counter – thallium flux persisting under bumetanide in KCC2 cells, counter-screen secondary assay | AID 1714 | normalized thallium flux at 10 µM | 3,700 compounds, 49% hits | HEK293-KCC2 + bumetanide/ouabain, thallium flux FluoZin2; hits give high values | shares compounds with Cl transport mod;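 active means thallium entry rate above the same plate's blocked-transporter control wells by more than 3 SD; inconclusive means the two repeat wells disagree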;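 further: raw slope of fluorescence over initial fluorescence between 10 and 20 s after thallium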
KCC2 sec2 – KCC2 (human) modulation, second secondary assay | shares compounds with Cl transport mod | HEK293-KCC2, thallium flux FluoZin2 fluorescence; actives lie on both sides; F/F0 rise rate, 10–20 s post-thallium | normalized thallium flux at 10 µM | 3,700 compounds, 23% hits | AID 1715;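 active means thallium flux slope more than 3 SD above or below the plate's solvent-only control mean, mostly below; inconclusive means the two repeat wells disagreed; inactive means no significant shift from solvent-only controls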;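 further: raw slope with 0.1% DMSO as baseline and bumetanide as block control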
HEK293 Tl flux – counter-screen for KCC2 modulators: effect in parental HEK293 cells; shares compounds with Cl transport mod; thallium flux FluoZin2, ouabain; baseline-ratio fluorescence slope, 10–20 s after thallium; thallium flux rate (normalised fluorescence) at 10 µM; 3,700 compounds, 46% hits;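 active means thallium flux rate significantly above the same plate's solvent-only control wells, beyond their mean plus 3 SD; inconclusive means the two replicate wells gave conflicting results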
KCC2 ouabain – KCC2 (human) modulation, ouabain retest | 3,700 compounds, 48% hits | raw Tl+ flux slope (below DMSO = inhibition, above = activation) at 10 µM | HEK293-KCC2, thallium flux FluoZin2 fluorescence; bidirectional: low = inhibitor, high = activator | AID 1717 | shares compounds with Cl transport mod;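 active means thallium flux slope beyond 3 SD from same-plate DMSO control mean in most replicates, usually higher, sometimes lower; inconclusive means repeat tests gave conflicting results; inactive means no significant difference from controls in most replicates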;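 further: slope of initial-normalized fluorescence between seconds 10 and 20 after thallium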
HEK counter2 – parental HEK flux effect, counter-screen 2; 3,700 compounds, 33% hits; AID 1718; thallium flux slope at 10 µM; HEK293 parental, thallium flux FluoZin-2 fluorescence slope; shares compounds with Cl transport mod;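 active means thallium flux slope above the same plate's solvent-control mean plus 3 SD in both duplicate wells; inconclusive means duplicate wells that disagreed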;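 further: run without ouabain in cells lacking the KCC2 cotransporter; slope of fluorescence scaled to its starting value between 10 and 20 s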
Numbers without * were called inactive. A selection: hits, their analogues and other compounds. The true share with any hit is near 4.2%.

What do the screens show for `CC(=O)c1cccc(NC(=O)CSc2nnc(C(C)N(C)C)n2Cc2ccccc2)c1` (configuration not stated)?
KCNQ1 pot: inactive; AI-2 QS modul: 27; SUMO Mot1 rescue: -4; hERG protect: -6; KCNQ1 inh: inactive

How did O=C(Cn1cc(Cl)c([N+](=O)[O-])n1)NCCC1=CCCCC1 do in these assays?
KCNQ1 pot: inactive; AI-2 QS modul: 26; SUMO Mot1 rescue: -19; hERG protect: 2; KCNQ1 inh: inactive

What do the screens show for `O=C(CCc1ccc(S(=O)(=O)N2CCOCC2)cc1)OCc1nc2ccccc2s1`?
KCNQ1 pot: inactive; AI-2 QS modul: 8; SUMO Mot1 rescue: -13; hERG protect: -7; KCNQ1 inh: inactive

What do the screens show for `O=C(CCc1nnc2n(Cc3ccc(F)cc3)c(=O)c3ccccc3n12)N1CCN(c2ccccn2)CC1`?
KCNQ1 pot: inactive; AI-2 QS modul: 54; SUMO Mot1 rescue: 10; hERG protect: -9; KCNQ1 inh: inactive

Results for Cc1ccc(C)c(C2=NNC(=NCc3ccccc3)SC2)c1 ?
KCNQ1 pot: inactive; AI-2 QS modul: 14; Cl transport mod: 8.9*; hERG protect: -12; KCNQ1 inh: inactive; KCC2 secondary: 0.01; KCC2 bumet counter: 0.038*; KCC2 sec2: 0.036; HEK293 Tl flux: inconclusive; KCC2 ouabain: 0.033*; HEK counter2: inconclusive

What do the screens show for `Cc1ccc(S(=O)(=O)N(CCC(=O)O)Cc2ccc(Cl)cc2)cc1`?
KCNQ1 pot: inactive; AI-2 QS modul: -3; SUMO Mot1 rescue: -18; hERG protect: -5; KCNQ1 inh: inactive; KCC2 secondary: 0.0059; KCC2 bumet counter: 0.0067*; KCC2 sec2: 0.022*; HEK293 Tl flux: 0.0072; KCC2 ouabain: 0.013*; HEK counter2: 0.011

What do the screens show for `CN(C)c1ccnc2sc3c(SCc4ccc(Cl)cc4)ncnc3c12`?
KCNQ1 pot: inactive; AI-2 QS modul: 5; SUMO Mot1 rescue: 120; Cl transport mod: 0.031; hERG protect: -18; KCNQ1 inh: inactive

What do the screens show for `Cc1noc(C)c1S(=O)(=O)N1CCCC1C(=O)O` (configuration not stated)?
KCNQ1 pot: inactive; AI-2 QS modul: 7; SUMO Mot1 rescue: 13; hERG protect: -2; KCNQ1 inh: inactive

Results for O=C(Nc1ccc(Cl)cc1)c1ccc(OCC2CCCO2)cc1 (configuration not stated) ?
KCNQ1 pot: inactive; AI-2 QS modul: 21; SUMO Mot1 rescue: -6; Cl transport mod: -1.2; hERG protect: -6; KCNQ1 inh: inactive

How did COc1ccc(NC(=S)NCCc2ccccc2OC)c(OC)c1 do in these assays?
KCNQ1 pot: inactive; AI-2 QS modul: -5; SUMO Mot1 rescue: 20; Cl transport mod: -0.86; hERG protect: -10; KCNQ1 inh: inactive

What do the screens show for `Cc1ccc(C)c(S(=O)(=O)N2CCC(c3nc4c(nnn4Cc4ccc(F)cc4)c(=O)[nH]3)CC2)c1`?
SUMO Mot1 rescue: -3; Cl transport mod: -4.2*; KCC2 secondary: 0.0089; KCC2 bumet counter: 0.0055; KCC2 sec2: 0.029; HEK293 Tl flux: 0.0069; KCC2 ouabain: 0.016*; HEK counter2: 0.01

How did CCOc1cccc(C(=O)NC(=S)Nc2cccc(C)c2)c1 do in these assays?
KCNQ1 pot: inactive; AI-2 QS modul: 11; SUMO Mot1 rescue: 36; Cl transport mod: 6.4*; hERG protect: 1; KCNQ1 inh: inactive; KCC2 secondary: 0.0067; KCC2 bumet counter: 0.011*; KCC2 sec2: 0.034; HEK293 Tl flux: 0.012*; KCC2 ouabain: inconclusive; HEK counter2: 0.015*

Results for O=C(Cn1c(=O)oc2ccccc21)N1CCCC1 ?
KCNQ1 pot: inactive; AI-2 QS modul: 1; SUMO Mot1 rescue: -24; hERG protect: -7; KCNQ1 inh: inactive

How did O=C(NC(=S)Nc1ccc(-c2nc3ncccc3o2)cc1)c1ccccc1F do in these assays?
KCNQ1 pot: inactive; AI-2 QS modul: 15; SUMO Mot1 rescue: -4; Cl transport mod: 4.7*; hERG protect: -6; KCNQ1 inh: inactive; KCC2 secondary: 0.0081; KCC2 bumet counter: 0.013*; KCC2 sec2: 0.033; HEK293 Tl flux: 0.011*; KCC2 ouabain: inconclusive; HEK counter2: 0.011

How did COc1cc2c(cc1NC(=O)Nc1ccc(F)cc1)oc1ccccc12 do in these assays?
KCNQ1 pot: inactive; AI-2 QS modul: 34; SUMO Mot1 rescue: -20; Cl transport mod: -0.094; hERG protect: -10; KCNQ1 inh: inactive

What do the screens show for `CCn1c(NCc2ccccc2NS(=O)(=O)c2ccc(C)cc2)nc2ccccc21`?
KCNQ1 pot: inactive; AI-2 QS modul: 53; SUMO Mot1 rescue: 10; Cl transport mod: -0.88; hERG protect: -7; KCNQ1 inh: inactive

Results for COCCNC(=S)N/N=C(\C)c1ccc(Cl)c(Cl)c1 ?
KCNQ1 pot: inactive; AI-2 QS modul: 17; SUMO Mot1 rescue: -8; Cl transport mod: 6.6*; hERG protect: -2; KCNQ1 inh: inactive; KCC2 secondary: inconclusive; KCC2 bumet counter: 0.032*; KCC2 sec2: 0.036; HEK293 Tl flux: inconclusive; KCC2 ouabain: 0.029*; HEK counter2: inconclusive
